From ChEMBL document CHEMBL2034888, “Synthesis, anticonvulsant activity, and neuropathic pain-attenuating activity of N-benzyl 2-amino-2-(hetero)aromatic acetamides” (Bioorg Med Chem, 2012)

Key:
[1] = system: Mus musculus; test: Toxicity in ip dosed NMRI mouse assessed as convulsions at 130 mg/kg, ip after 30 mins; format: organism-based; parameters: dose 130 mg/kg, route intraperitoneal; settings: in vivo, 0.5 h
Outline: (§1)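 Adult male NMRI mice were dosed ip. Whole-animal pharmacological observation was made at the stated mg/kg dose, recording tremors, convulsions, writhing, impaired gait or mortality. Timing was 30 min post-dose.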

[2] = system: Mus musculus; test: Anticonvulsant activity in ip dosed NMRI mouse assessed as protection against maximal electroshock-induced seizure after 30 mins postdose; format: functional; settings: 0.5 h
Outline: (§2)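 Adult male NMRI mice given compound intraperitoneally; maximal electroshock seizure test run 30 min after dosing. Where a dose–response was run, ED50 in mg/kg was derived. Otherwise a minimal active dose was reported, or the percentage of mice protected at a single dose.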

[3] = system: Mus musculus; test: Antinociceptive activity in ip dosed NMRI mouse neuropathic pain model assessed as protection against formalin-induced nociceptive behaviour after 30 mins; format: functional; settings: 0.5 h
Outline: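 Formalin test in adult male NMRI mice used as a prescreen for pain attenuation, 30 min after ip administration. ED50 in mg/kg was derived where possible. Otherwise the percent protected after a single stated dose was reported.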

[4] = system: Mus musculus; test: Anticonvulsant activity in ip dosed NMRI mouse assessed as protection against 6 Hz psychomotor seizure after 30 mins; format: functional; settings: 0.5 h
Outline: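 Adult male NMRI mice dosed ip. Psychomotor seizures were induced by 6 Hz stimulation at 44 mA, 30 min after administration. ED50 in mg/kg was derived where determinable, otherwise a minimal active dose was reported.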

[5] = system: Mus musculus; test: Toxicity in ip dosed NMRI mouse assessed as writhings at 130 mg/kg, ip after 30 mins; format: organism-based; parameters: dose 130 mg/kg, route intraperitoneal; settings: in vivo, 0.5 h; outline: as §1
[6] = system: Mus musculus; test: Protective index, ratio of TD50 for NMRI mouse to ED50 for antinociceptive activity in ip dosed NMRI mouse neuropathic pain model; format: functional
[7] = Neurotoxicity in ip dosed NMRI mouse after 30 mins by rotorod test; format: toxicity, organism-based; settings: in vivo
Outline: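 Neurological impairment was scored by rotorod in adult male NMRI mice 30 min after ip dosing. TD50 in mg/kg was derived where possible, otherwise the maximal tolerated dose was given.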

[8] = system: Mus musculus; test: Protective index, ratio of TD50 for NMRI mouse to ED50 for anticonvulsant activity in ip dosed NMRI mouse by maximal electroshock seizure test; format: functional
[9] = system: Mus musculus; test: Toxicity in ip dosed NMRI mouse assessed as tremors at 100 mg/kg, ip after 30 mins; format: organism-based; parameters: dose 100 mg/kg, route intraperitoneal; settings: in vivo, 0.5 h; outline: as §1
[10] = system: Mus musculus; test: Anticonvulsant activity in NMRI mouse assessed as protection against maximal electroshock-induced seizure at 140 mg/kg, ip after 30 mins; format: functional; settings: route intraperitoneal; outline: as §2
[11] = system: Mus musculus; test: Toxicity in ip dosed NMRI mouse assessed as impaired gait at 100 mg/kg, ip after 30 mins; format: organism-based; parameters: dose 100 mg/kg, route intraperitoneal; settings: in vivo, 0.5 h; outline: as §1
[12] = Neurotoxicity in ip dosed albino CF-1 mouse by rotorod test; format: toxicity, organism-based; settings: in vivo
[13] = system: Mus musculus; test: Anticonvulsant activity in ip dosed albino CF-1 mouse assessed as protection against maximal electroshock-induced seizure after 0.5 hrs; format: functional; settings: albino CF-1, ip
[14] = system: Mus musculus; test: Anticonvulsant activity in ip dosed albino CF-1 mouse assessed as protection against maximal electroshock-induced seizure; format: functional; settings: albino CF-1, ip
[15] = Neurotoxicity in ip dosed albino CF-1 mouse by horizontal screen test; format: toxicity, organism-based; settings: in vivo
[16] = Neurotoxicity in ip dosed albino CF-1 mouse after 30 mins by rotorod test; format: toxicity, organism-based; settings: in vivo

| Structure (SMILES) | ED50 [2] | ED50 [3] | ED50 [4] | ED50 [13] | further results |
| --- | --- | --- | --- | --- | --- |
| NC(C(=O)NCc1ccccc1)c1ccc2ccccc2n1 (racemic) | > 41 mg/kg | 54 mg/kg | > 130 mg/kg |  | Activity [1]: Toxic; Activity [5]: Toxic |
| NC(C(=O)NCc1ccccc1)c1cnc2ccccc2n1 (racemic) | > 120 mg/kg | 42 mg/kg | > 120 mg/kg |  |  |
| NC(C(=O)NCc1ccccc1)c1ccco1 (racemic) | 85 mg/kg | 29 mg/kg | > 150 mg/kg |  | Ratio TD50/ED50 [6]: >5.1; TD50 at 0.5 h [7]: > 150 mg/kg; Ratio TD50/ED50 [8]: >1.8 |
| Cc1ccc(C(N)C(=O)NCc2ccccc2)o1 (racemic) |  | > 78 mg/kg | > 140 mg/kg |  | minimal effective dose ([2]; read-out: MED): 100 mg/kg; Activity [9]: Toxic; Activity [10]: 100%; Activity [11]: Toxic |
| CC(=O)NC(C(=O)NCc1ccccc1)c1cccs1 (racemic) |  |  |  | 45 mg/kg | TD50 [12]: 30 mg/kg |
| CC(=O)NC(C(=O)NCc1ccccc1)c1cc2ccccc2s1 (racemic) |  |  |  |  | TD50 [12]: 100 mg/kg; ED50 [14]: 100 mg/kg |
| CC(=O)NC(C(=O)NCc1ccccc1)c1ccccc1 (racemic) |  |  |  | 32 mg/kg | TD50 [15]: > 40 mg/kg |
| CC(=O)NC(C(=O)NCc1ccccc1)c1ccco1 (racemic) |  |  |  | 10 mg/kg | TD50 at 0.5 h [16]: 40 mg/kg |
| CC(=O)NC(C(=O)NCc1ccccc1)c1ccccn1 (racemic) |  |  |  | 11 mg/kg | TD50 [12]: 25 mg/kg |
| CC(=O)NC(C(=O)NCc1ccccc1)c1cnccn1 (racemic) |  |  |  | 15 mg/kg | TD50 at 0.5 h [16]: 58 mg/kg |
| CC(=O)NC(C(=O)NCc1ccccc1)c1nccs1 (racemic) |  |  |  | 12 mg/kg | TD50 at 0.5 h [16]: 69 mg/kg |
| CC(=O)NC(C(=O)NCc1ccccc1)c1ccc(C)o1 (racemic) |  |  |  | 19 mg/kg | TD50 at 0.5 h [16]: 75 mg/kg |
| COC[C@@H](NC(C)=O)C(=O)NCc1ccccc1 [LACOSAMIDE] | 3.3 mg/kg | 15 mg/kg | 10 mg/kg |  | Ratio TD50/ED50 [6]: 1.3; Ratio TD50/ED50 [8]: 5.8 |
| CCC1(c2ccccc2)C(=O)NC(=O)NC1=O [PHENOBARBITAL] | 22 mg/kg |  |  |  |  |
| CCCC(CCC)C(=O)[O-].[Na+] [VALPROATE SODIUM] | 270 mg/kg |  |  |  |  |
